The nature of test [1]: Inhibition of recombinant Candida albicans SAP2 using Dabcyl-Arg-Lys-Pro-Ala-Leu-Phe-Phe-Arg-Leu-Glu (EDANS)-Arg-OH as substrate incubated for 30 mins followed by substrate addition and measured after 30 mins by spectrophotometry.
Test [2] concerns Candida albicans. As to the kind of experiment: Inhibition of recombinant Candida albicans SAP2 at 100 uM using Dabcyl-Arg-Lys-Pro-Ala-Leu-Phe-Phe-Arg-Leu-Glu (EDANS)-Arg-OH as substrate incubated for 30 mins followed by substrate addition and measured after 30 mins by spectrophotometry relative to control. The note with it: time 60.0 min. In outline: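 FRET assay with purified expressed C. albicans SAP2 in 50 mM sodium citrate, 50 mM NaCl, pH 4.5. Compound (diluted in DMSO) was preincubated with enzyme 30 min before adding the Dabcyl/EDANS peptide substrate (18.75 μM solution in DMSO). Reaction ran 30 min at 30 °C, then fluorescence was read at ex 340, em 485 nm. Pepstatin A was the positive control.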

The subject of test [3] is Candida albicans. As to the kind of experiment: Antibiofilm activity against azole resistant Candida albicans 0304103 assessed as inhibition of biofilm formation incubated for 24 hrs by XTT-dye based assay. Format: functional, organism-based. The note with it: dose 4-64 µg/ml. In outline:
(§1)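 Cell suspensions (1.0 × 10^5 CFU/mL) were adhered for 90 min at 37°C, then rinsed three times with PBS. Compounds were added at a range of concentrations from 2 mg/mL DMSO stocks, with fluconazole as the positive control. Plates were cultured 24 h at 37°C, and biofilm was measured semi-quantitatively by XTT reduction.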
(Tetrazolium assays rely on reduction of a dye to a coloured formazan, in cell work by metabolically active cells.)

For test [4], the system named is Candida tropicalis. As to the kind of experiment: Antibiofilm activity against azole resistant Candida tropicalis 10186 assessed as inhibition of biofilm formation incubated for 24 hrs by XTT-dye based assay. It counts as functional, organism-based. To be noted: dose 4-64 µg/ml. In outline: as §1
Test [5] concerns Candida tropicalis. Description: Antibiofilm activity against azole resistant Candida tropicalis 10186 assessed as inhibition of biofilm formation at 64 ug/ml incubated for 24 hrs by XTT-dye based assay relative to control. It counts as functional. In outline: as §1
The subject of test [6] is Candida albicans. As to the kind of experiment: Antibiofilm activity against azole resistant Candida albicans 0304103 assessed as inhibition of biofilm formation at 0.5 ug/ml in presence of fluconazole incubated for 24 hrs by XTT-dye based assay. Format: functional, organism-based. To be noted: dose 0.5 µg/ml.
The subject of test [7] is Candida albicans. As to the kind of experiment: Antibiofilm activity against azole resistant Candida albicans 0304103 assessed as inhibition of biofilm formation at 32 ug/ml in presence of fluconazole incubated for 24 hrs by XTT-dye based assay relative to control. Format: functional.
Test [8] concerns Candida albicans. Description: Inhibition of hyphal formation in azole resistant Candida albicans 0304103 at 128 ug/ml incubated for 3 hrs by microscopic imaging analysis. It counts as functional. In outline: (§2)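 Yeast cells (1.0 × 10^5 CFU/mL) were exposed to a range of compound concentrations, with fluconazole as the positive drug. Plates were incubated at 37°C for 3 h (C. albicans 0304103 and SC5314) or 7 h (C. tropicalis 10186). Hyphal growth was then observed and photographed by microscopy.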

Test [9] concerns Candida albicans. Description: Inhibition of hyphal formation in azole sensitive Candida albicans SC5314 at 128 ug/ml incubated for 3 hrs by microscopic imaging analysis. Format: functional. In outline: as §2
Test [10] deals with Candida albicans. Description: Inhibition of hyphal formation in azole resistant Candida albicans 0304103 at 4 to 32 ug/ml incubated for 3 hrs by microscopic imaging analysis. Format: functional, organism-based. The note with it: dose 4-32 µg/ml. In outline: as §2
For test [11], the system named is Candida albicans. Description: Inhibition of hyphal formation in azole sensitive Candida albicans SC5314 at 4 to 32 ug/ml incubated for 3 hrs by microscopic imaging analysis. Format: functional, organism-based. The note with it: dose 4-32 µg/ml. In outline:
as §2

Test [12] deals with Candida tropicalis. As to the kind of experiment: Inhibition of hyphal formation in azole resistant Candida tropicalis 10186 at 4 to 16 ug/ml incubated for 7 hrs by microscopic imaging analysis. Format: functional, organism-based. To be noted: dose 4-16 µg/ml. In outline: as §2
The test system of test [13] is Candida tropicalis. As to the kind of experiment: Inhibition of hyphal formation in azole resistant Candida tropicalis 10186 at 64 ug/ml incubated for 7 hrs by microscopic imaging analysis. Format: functional. In outline: as §2
Test [14] concerns Candida albicans. As to the kind of experiment: Downregulation of SAP2 in azole resistant Candida albicans 0304103 at 64 ug/ml by qRT-PCR analysis. Format: functional. The note with it: dose 64.0 µg/ml. (In general: In qPCR the cycle at which signal appears reflects the starting amount.)
The test system of test [15] is Candida albicans. Description: Downregulation of ECE2 in azole resistant Candida albicans 0304103 at 64 ug/ml by qRT-PCR analysis. It counts as functional. To be noted: dose 64.0 µg/ml.
The test system of test [16] is Candida albicans. As to the kind of experiment: Downregulation of ALS3 in azole resistant Candida albicans 0304103 at 64 ug/ml by qRT-PCR analysis. Format: functional. To be noted: dose 64.0 µg/ml.
For test [17], the system named is Candida albicans. Description: Downregulation of EFG1 in azole resistant Candida albicans 0304103 at 64 ug/ml by qRT-PCR analysis. Format: functional. The note with it: dose 64.0 µg/ml.
Test [18] concerns Candida albicans. As to the kind of experiment: Upregulation of CPH1 in azole resistant Candida albicans 0304103 at 64 ug/ml by qRT-PCR analysis. It counts as functional. To be noted: dose 64.0 µg/ml.
In test [19] the test system is Candida albicans. Description: Upregulation of TEC1 in azole resistant Candida albicans 0304103 at 64 ug/ml by qRT-PCR analysis. It counts as functional. To be noted: dose 64.0 µg/ml.
Test [20] deals with Candida albicans. As to the kind of experiment: Antifungal activity against azole resistant Candida albicans 0304103 infected in ICR mouse assessed as reduction in fungal burden in kidney at 10 mg/kg, ip administered for 4 days. Format: functional, organism-based. To be noted: time 4.0 day. In outline:
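Female ICR mice (20–25 g) were immunosuppressed with cyclophosphamide, 100 mg/kg ip in saline. After 24 h they were infected iv with 0.2 mL of 1×10^5 CFU/mL cells. Starting 24 h after infection, mice (4 per group) received the drug ip once daily for four days; controls received saline or fluconazole 10 mg/kg. Kidneys were homogenized and plated on YPD at 30°C for log10 CFU.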

The source made the active and inactive calls. The calls are words filed in the database; no cut-off is given here.

As for `Cc1ccc(CN2C(=O)/C(=C/c3ccc(OCC(=O)O)cc3OCC(=O)O)c3ccc(-c4ccc(C)cc4)cc32)cc1`, the IC50 in test [1] was 920 nM. For the same molecule, the inhibition was 100% with Candida albicans [2], “Dose-dependent effect” in the test with Candida albicans [3] and “Dose-dependent effect” with Candida tropicalis [4]. For the same molecule, the values for the inhibition at 64 µg/mL in the test on Candida tropicalis [5] and with Candida tropicalis [13] were above 50% and 100%, respectively. The inhibition result in the test on Candida albicans [6] and in the test on Candida tropicalis [12] was “Active” throughout. For the same molecule, the inhibition at 32 µg/mL with Candida albicans [7] is 90%. Besides, the inhibition at 128 µg/mL with Candida albicans [8] and in the test on Candida albicans [9] was 100% in each case. Moreover, the inhibition result with Candida albicans [10] and in the test with Candida albicans [11] was “inactive” each time. For the same molecule, the outcome in the test with Candida albicans [14], with Candida albicans [15], with Candida albicans [16], with Candida albicans [17], with Candida albicans [18] and in the test on Candida albicans [19] was Active. Further, the result in the test on Candida albicans [20] was Active.

What is called IC50 is the concentration that gives 50% inhibition. What is called inhibition is how much of the control response was suppressed.

The values above are taken from ChEMBL document CHEMBL4765366, “Targeting fungal virulence factor by small molecules: Structure-based discovery of novel secreted aspartic protease 2 (SAP2) inhibitors” (Eur J Med Chem, 2020).
